In ChEMBL document CHEMBL1136929 (J Med Chem, 2009):
The source made the active and inactive calls. The rule behind the calls is not given here.

How the values were obtained:
Cannabinoid receptor 1 = Cannabinoid receptor 1 (Homo sapiens, UniProt P21554); assay: Displacement of [3H]CP-55940 from human recombinant CB1 receptor expressed in HEK293 cells; assay type: cell-based
Cannabinoid receptor 2 = Cannabinoid receptor 2 (Homo sapiens, UniProt P34972); assay: Displacement of [3H]CP-55940 from human recombinant CB2 receptor expressed in HEK293 cells; assay type: cell-based
Jurkat [1] = assay: Cytotoxicity against human Jurkat cells at 10 uM after 48 hrs by WST1 assay in presence of AM630; assay type: functional, cell-based
Summary of the method: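 Jurkat cells (2 × 10⁴ per well) in serum-free medium, after 2 h, exposed to compound (10 µM) together with CB2 antagonist AM630 (1 µM) for 48 h. Viability by WST-1 (60 min, 37 °C, A450) against solvent controls. Two experiments in triplicate.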

[2] = Cytotoxicity against human U87MG cells after 48 hrs by WST1 assay; assay type: functional, cell-based; settings: u-87mg atcc
Summary of the method: (§1)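 Jurkat (2 × 10⁴ per well, 2 h settling) or U87MG (4 × 10³ per well, 24 h attachment) cells in serum-free medium. Exposed to compound (0.1-10 µM; DMSO stocks diluted in medium) for 48 h. Viability read by WST-1 (60 min, 37 °C, A450) against solvent controls, blank-subtracted. IC50 is the concentration giving 50% of control absorbance. Three experiments in triplicate.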

Jurkat [3] = assay: Cytotoxicity against human Jurkat cells after 48 hrs by WST1 assay; assay type: functional, cell-based; summary of the method: as §1
[4] = Cytotoxicity against human U87MG cells at 10 uM after 48 hrs by WST1 assay; assay type: functional, U-87MG ATCC
Summary of the method: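 U87MG cells (4 × 10³ per well) in serum-free medium, attached 24 h, then exposed to compound at 10 µM for 48 h (DMSO stock diluted in medium). Viability inhibition by WST-1 (60 min, 37 °C, A450) compared with solvent-treated controls.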

Chain of Cannabinoid receptor 2 (P34972 whole entry): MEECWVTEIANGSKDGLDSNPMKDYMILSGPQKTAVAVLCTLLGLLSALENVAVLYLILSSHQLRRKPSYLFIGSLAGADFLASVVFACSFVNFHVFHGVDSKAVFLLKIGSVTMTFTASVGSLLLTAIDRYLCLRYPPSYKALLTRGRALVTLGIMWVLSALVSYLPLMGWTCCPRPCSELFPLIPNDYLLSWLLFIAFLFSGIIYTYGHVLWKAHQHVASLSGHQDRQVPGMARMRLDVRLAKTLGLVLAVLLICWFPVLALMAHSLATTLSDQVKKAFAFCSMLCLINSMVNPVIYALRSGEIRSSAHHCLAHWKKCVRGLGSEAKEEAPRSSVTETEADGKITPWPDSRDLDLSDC
Chain of Cannabinoid receptor 1 (P21554 whole entry): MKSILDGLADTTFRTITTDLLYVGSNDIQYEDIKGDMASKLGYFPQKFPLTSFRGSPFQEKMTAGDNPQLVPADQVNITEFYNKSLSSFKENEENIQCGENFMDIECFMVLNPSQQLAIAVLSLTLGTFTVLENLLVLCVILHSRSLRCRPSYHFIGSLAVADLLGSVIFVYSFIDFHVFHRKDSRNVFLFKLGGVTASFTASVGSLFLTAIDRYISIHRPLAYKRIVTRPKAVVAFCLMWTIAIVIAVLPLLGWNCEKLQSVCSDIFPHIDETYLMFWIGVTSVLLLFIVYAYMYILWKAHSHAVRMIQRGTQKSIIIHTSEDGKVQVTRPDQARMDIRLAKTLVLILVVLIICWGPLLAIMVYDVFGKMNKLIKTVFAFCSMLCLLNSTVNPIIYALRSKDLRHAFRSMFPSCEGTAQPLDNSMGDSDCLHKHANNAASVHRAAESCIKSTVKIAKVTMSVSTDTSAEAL

Row | Structure (SMILES) | Ki (Cannabinoid receptor 1) | Ki (Cannabinoid receptor 2) | further results
1 | O=C(NC1CCCCCC1)c1cc2cccnc2n(Cc2ccccc2)c1=O | 960 nM | 22 nM | 
2 | CCCCn1c(=O)c(C(=O)NC2CCCCC2)cc2cccnc21 | 5600 nM | 70 nM | 
3 | COc1ccc(C(=O)c2c(C)n(CCN3CCOCC3)c3cc(I)ccc23)cc1 |  |  | Activity (Jurkat [1]): inactive
4 | CCCC(C)(C)c1ccc2c(c1)OC(C)(C)[C@@H]1CC=C(C)C[C@@H]21 |  | 3 nM | 
5 | O=C(NC1CCCCC1)c1cc2cccnc2n(Cc2ccc(F)cc2)c1=O | 56 nM | 2.2 nM | 
6 | C[C@H]1CC[C@@H](NC(=O)c2cc3cccnc3n(Cc3ccc(F)cc3)c2=O)CC1 | 200 nM | 0.7 nM | 
7 | O=C(NC1CCCCCC1)c1cc2cccnc2n(CCN2CCOCC2)c1=O | 18 nM | 3 nM | 
8 | O=C(NCCc1ccc(F)cc1)c1cc2cccnc2n(Cc2ccccc2)c1=O | 6950 nM | 69.8 nM | 
9 | O=C(NC1CCCCC1)c1cc2cccnc2n(Cc2ccccc2)c1=O | 560 nM | 31 nM | 
10 | O=C(NC1CCCCCC1)c1cc2cccnc2n(Cc2ccc(F)cc2)c1=O | 9.6 nM | 0.7 nM | 
11 | CC1CCC(NC(=O)c2cc3cccnc3n(CCN3CCOCC3)c2=O)CC1 (centres undefined) | 1000 nM | 1.9 nM | 
12 | C[C@H]1CC[C@H](NC(=O)c2cc3cccnc3n(Cc3ccc(F)cc3)c2=O)CC1 | 300 nM | 9 nM | 
13 | CCCn1c(C)c(C(=O)c2cccc3ccccc23)c2ccccc21 |  |  | IC50 [2]: Not Active; IC50 (Jurkat [3]): 9600 nM; Activity [4]: 20%
14 | C[C@H]1CC[C@H](NC(=O)c2cc3cccnc3n(Cc3ccccc3)c2=O)CC1 | 5250 nM | 39.8 nM | 
15 | O=C(NC1CCCCC1)c1cc2cccnc2n(CCN2CCOCC2)c1=O | 560 nM | 7.9 nM | 
16 | C[C@H]1CC[C@@H](NC(=O)c2cc3cccnc3n(Cc3ccccc3)c2=O)CC1 | 1520 nM | 5.8 nM | 
17 | CC1CCC(NC(=O)c2cc3cccnc3n(Cc3ccc(F)cc3)c2=O)CC1 (centres undefined) | 200 nM | 0.9 nM | 
18 | CC1CCC(NC(=O)c2cc3cccnc3n(Cc3ccccc3)c2=O)CC1 (centres undefined) | 1600 nM | 7.8 nM | IC50 [2]: Not Active; Activity (Jurkat [3]): Dose-dependent effect; IC50 (Jurkat [3]): 5980 nM; Activity [4]: 20%
